Bioassay records: PubChem BioAssay, several laboratories
Compounds with a hit are over-represented: about 2.6% of the library has one in this group of screens.
GSTO1 inh: blocks human GSTO1 in RBBP9 counter-screen; P78417; recombinant GSTO1, activity-based probe fluorescence polarization; inhibition, % at 5.96 µM; actives 1.1% (n = 300,000); AID 1974;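 active means inhibition above the campaign mean inhibition plus 3 SD, cut at about 35% in these data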
Target sequence (P78417 whole entry, looked up): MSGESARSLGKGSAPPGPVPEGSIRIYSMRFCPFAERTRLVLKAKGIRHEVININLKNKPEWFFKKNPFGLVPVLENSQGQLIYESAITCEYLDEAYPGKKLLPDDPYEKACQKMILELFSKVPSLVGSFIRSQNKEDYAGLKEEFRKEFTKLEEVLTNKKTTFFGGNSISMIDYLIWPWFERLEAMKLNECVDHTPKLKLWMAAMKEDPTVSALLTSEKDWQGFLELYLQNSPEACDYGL
TDP2 inh: TDP2 (human) inhibition, absorbance primary screen; recombinant TDP2, T5PNP hydrolysis, p-nitrophenol absorbance 415 nm; inhibition, % at 12.8 µM; actives 0.34% (n = 370,000); AID 720702;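 active means inhibition above the mean of all tested compounds plus 3 SD, set per campaign, cut at about 25% in these data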
Target sequence (O95551 whole entry, looked up): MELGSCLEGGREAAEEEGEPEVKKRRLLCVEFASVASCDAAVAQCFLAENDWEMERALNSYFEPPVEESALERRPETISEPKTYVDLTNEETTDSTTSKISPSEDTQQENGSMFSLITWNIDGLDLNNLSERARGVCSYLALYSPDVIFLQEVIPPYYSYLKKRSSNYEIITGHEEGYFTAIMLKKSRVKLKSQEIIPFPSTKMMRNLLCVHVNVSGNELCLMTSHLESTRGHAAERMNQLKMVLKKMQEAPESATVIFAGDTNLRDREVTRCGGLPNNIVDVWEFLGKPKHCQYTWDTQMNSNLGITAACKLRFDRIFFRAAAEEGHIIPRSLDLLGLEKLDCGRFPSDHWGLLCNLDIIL
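Assay system: recombinant human TDP2 / Reagent: T5PNP substrate at 5 mM, a TopII-DNA adduct mimic / Measured by: epi absorbance from released p-nitrophenol / Evaluation: % inhibition relative to enzyme-containing and enzyme-free wells / Control set: enzyme-free and DMSO wells / Replicates: each compound tested once, singlicate / Schedule: enzyme reaction with compound for 2 h at 37 °C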
PRMT1 inh: blocks human protein arginine methyltransferase 1 | actives 1.3% (n = 370,000) | recombinant PRMT1, activity-based probe fluorescence polarization | inhibition, % at 2.79 µM;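 active means inhibition above about 21% made by adding two undisclosed values, limit read from the data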
PAD4 FP inh: blocks human protein arginine deiminase 4. recombinant PAD4, RCA probe fluorescence polarization. inhibition, % at 6.36 µM. actives 0.41% (n = 330,000). AID 485272;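 active means percent inhibition above a cutoff equal to the mean of all tested compounds plus 3 SD, cut at about 15% in these data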
Apaf-1 inh: human Apaf-1 inhibition. AID 489030. inhibition, % at 20 µM. O14727. actives 0.71% (n = 330,000). reconstituted apoptosome caspase-3 activity, DEVD-Rh110 fluorescence; active means inhibition of at least 40% at 20 µM
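detection = Rh110 fluorescence intensity | test system = biochemical Apaf-1 apoptosome reconstitution | also added = cytochrome c and DEVD-Rh110 substrate | schedule = 30 min plus 50 min, RT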
PRMT1 confirm: confirmation of human PRMT1 inhibitors | recombinant His-PRMT1, activity-based probe fluorescence polarization | actives 42% (n = 3,300) | shares compounds with PRMT1 inh | inhibition, % at 2.79 µM | AID 687036;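 active means mean inhibition across replicates above the hit cutoff derived for the earlier primary screen, cut at about 22% in these data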
A number is an active result; . = inactive; / = no result given.

SMILES | GSTO1 inh | TDP2 inh | PRMT1 inh | PAD4 FP inh | Apaf-1 inh | PRMT1 confirm
COc1cccc(N2C(=O)CC(N3CCC(c4nc5ccccc5[nH]4)CC3)C2=O)c1 (centres undefined) | . | . | 60 | . | . | .
CCCSC1=N/C(=C\C=C\c2ccco2)C(=O)S1 | . | . | 48.0 | . | . | .
CCc1ccccc1NC(=O)CSc1nnc([C@@H](N)Cc2ccccc2)o1 | . | . | 42.9 | . | . | 28.1
O=S(=O)(CCSc1ccccn1)c1nc2ccccc2s1 | . | . | 26 | . | . | .
CCC1Nc2ncnc(N3CCN(c4ccccc4)CC3)c2N(Cc2ccc(C)cc2)C1=O (centres undefined) | . | . | . | . | . | /
Cc1ccccc1NC(=O)CSc1n[nH]c(-c2ccco2)n1 | . | . | . | . | . | /
Cc1ccc(-c2csc3n[nH]c(=S)n23)cc1 | . | . | 61 | . | . | .
COC(=O)C1=CN(Cc2ccccc2)C=C(C(=O)OC)C1c1ccc(O)c(OC)c1 | . | . | . | . | . | /
CC(=O)c1c(C)nc(C)nc1NC(=O)Cc1ccccc1 | . | . | . | . | . | /
CCS(=O)(=O)c1ncc(Cl)c(C(=O)Nc2ccc(S(=O)(=O)N3CCC(C)CC3)cc2)n1 | . | . | 31 | . | . | .
COc1cc(/C=N/n2c(-c3cc(-c4ccccc4)n[nH]3)n[nH]c2=S)ccc1OCc1ccccc1 | / | . | 26 | / | / | .
Nc1[nH]ncc1S(=O)(=O)c1ccccc1 | . | . | . | . | . | /
O=C(CCCN1CCOCC1)c1ccc2c(c1)OCCO2 | . | . | . | . | . | /
Cc1nnc(SC2CC(=O)N(c3ccccc3)C2=O)s1 (centres undefined) | . | . | 78 | . | . | 70
COc1ccc(N2C(=O)CC(Sc3nc4ccccc4s3)C2=O)cc1 (centres undefined) | . | . | 35 | . | . | .
O=[N+]([O-])c1cc(-c2csc(NC(CO)c3nc4ccccc4n3CCOCCO)n2)ccc1Cl (centres undefined) | . | . | 37 | . | . | .
CCOC(=O)c1c(C)[nH]c(C=Nc2ccccc2)c1O | / | / | / | / | . | /
C[n+]1cccc(/C=N/Nc2nc(Cl)c(C#N)c(Cl)c2Cl)c1 | . | . | 49 | . | . | .
O=C(O)C1=NN(c2ccccc2)C(=O)CC1 | . | . | . | . | . | /
O=C(CNC(=O)c1cccs1)NCC(=O)OCC(=O)c1ccc([N+](=O)[O-])cc1 | . | . | 70 | . | . | 41
CSC1=N/C(=C\c2ccc(C)o2)C(=O)S1 | . | . | 31.2 | . | . | .
O=C(NC(=S)NC1CCSC1=O)c1cccs1 (centres undefined) | . | . | 36 | . | . | .
COc1ccc(NC(=O)CCc2nnc3ccc(N4CCN(c5cccc(OC)c5)CC4)nn23)cc1 | . | . | . | . | . | /
COc1ccc2c(c1)C[C@@H]1CC(C)(C)CN1S2(=O)=O | / | . | . | / | / | /
CC(=O)Nc1ccc(NS(=O)(=O)c2ccccc2)c2ccccc12 | . | . | . | . | . | /
SMILES | GSTO1 inh | TDP2 inh | PRMT1 inh | PAD4 FP inh | Apaf-1 inh | PRMT1 confirm
COC(=O)c1ccc(NC(=O)c2nc(S(=O)(=O)Cc3cccc(C)c3)ncc2Cl)cc1 | . | . | 52 | . | . | 38
CC(C)NC(=O)Cn1c(SCC(=O)c2ccc(F)cc2)nc2ccccc21 | . | . | 62 | . | . | .
Cc1cccc(-n2c(C)c(-c3ccccc3)[nH]c2=S)c1 | . | . | 34 | . | . | .
C=CCN=c1scc(-c2ccco2)n1/N=C/c1ccc(O)c(O)c1O | . | . | 29 | . | . | 31
CC(=O)CC[C@@H]1CC[C@]2(CCCN(S(C)(=O)=O)C2)O1 | / | . | . | / | / | /
Oc1ccc(/C=N/n2c(-c3ccco3)csc2=Nc2cccnc2)c(O)c1 | . | . | 29 | . | . | .
CCOCC(=O)Nc1cc(S(=O)(=O)N2CCOCC2)ccc1N1CCCCC1 | . | . | 40.9 | . | . | .
CCOC(=O)N1CCN(C(=O)c2cccc(S(=O)(=O)Nc3ccc(F)cc3)c2)CC1 | / | . | . | / | / | /
CC1Sc2ccc(C(=O)NCc3ccccn3)cc2NC1=O (centres undefined) | / | . | 34 | . | . | .
CC(=O)Nc1sc2c(c1-c1nc3ccccc3s1)CNC2 | / | . | 26.5 | / | / | .
C=Cc1ccc2c(c1)N(C)C(=C)S2 | . | . | 81 | . | . | 61
Cc1occc1-c1nnc(SCC(=O)NCc2ccc(Cl)cc2)n1-c1ccccc1 | / | . | . | / | / | /
CCC(=O)NC1=C(Nc2ccc(N)cc2)C(=O)c2ccccc2C1=O | . | . | . | . | . | /
CCOc1ccc(-n2c(SCC(=O)Nc3ccc(Oc4ccccc4)cc3)nnc2-c2ccncc2)cc1 | / | . | . | / | / | /
O=[n+]1c2c(n([O-])c3cc(Br)ccc31)CCCC2 | . | . | . | . | . | /
COc1ccc(N2C(=O)CC(SCCc3nc4ccccc4[nH]3)C2=O)cc1 (centres undefined) | . | . | 26 | . | . | .
CCCCNC(=O)C[C@H]1C[C@@]2(C(=O)OCC)CCCC3=C2N(CCC3)C1=O | / | . | . | / | / | /
O=C(COC(=O)c1cnccn1)c1ccc([N+](=O)[O-])cc1 | . | . | 47 | . | . | 60
COc1ccc(S[C@]2(C(=O)N3CCN(C(C)=O)CC3)CC(=O)N(C(=O)/C=C/c3ccccc3)[C@@H]2c2ccc(OC)cc2)cc1 | / | . | . | / | / | /
O=C(NCc1ccccc1)C1(C(=O)C2CC2)CC(c2ccccc2C(F)(F)F)=NO1 (centres undefined) | / | . | . | / | / | /
CC(=O)NC(=S)Nc1ccc(NC(=S)NC(=O)/C=C/c2ccco2)cc1 | . | . | . | . | . | /
COCCn1c(N)c(N(Cc2ccccc2)C(=O)C2CCCC2)c(=O)[nH]c1=O | . | . | . | . | . | /
O=C1CS/C(=C\S(=O)(=O)c2ccc(Cl)cc2)N1 | . | . | 32 | . | . | 22
CNc1ccc(S(=O)(=O)NCC(=O)NCCCc2ccccc2)cc1[N+](=O)[O-] | . | . | 27 | . | . | 34
CCCNC(=O)c1nnsc1S(=O)c1ccc(Cl)cc1 (centres undefined) | / | . | 95 | / | . | 90
SMILES | GSTO1 inh | TDP2 inh | PRMT1 inh | PAD4 FP inh | Apaf-1 inh | PRMT1 confirm
N#CCSCC(=O)Nc1ccc(Cl)cc1 | . | . | . | . | . | /
Cc1cnc(NC(=O)CSc2nnc(COc3c(C)cccc3C)o2)s1 | . | . | 38 | . | . | .
CNCCNC[C@H](Cc1cccc2ccccc12)NCCc1ccccc1 | / | . | . | . | . | /
CCCCC(=O)OCC(=O)c1[nH]c(C)c(C(C)=O)c1C | . | . | . | . | . | /
CCn1c2ccccc2nc2cc3c(cc21)c(Cl)c(=O)c1ccccc13 | / | . | . | / | / | /
O=C1C=CC(=O)N1c1ccccc1N1C(=O)C=CC1=O | / | . | 93 | / | / | 90
COCCN1CCCc2nc(-c3ccc(F)cc3)ccc21 | / | . | . | / | / | /
CCOc1ccc2nc(Cl)c(C3CC(c4ccco4)=NN3S(=O)(=O)c3ccccc3)cc2c1 (centres undefined) | . | . | 32 | . | . | .
Cc1oc(-c2ccccc2)cc1C(=O)NC(Cc1c[nH]c2ccccc12)C(=O)O (centres undefined) | . | . | 30 | . | . | .
N#Cc1cc2c(nc1SCc1ccncc1)CCC2 | . | . | 38 | . | . | .
